The text below walks through data of ChEMBL document CHEMBL1136045, “Synthesis, in vitro receptor binding, and in vivo evaluation of fluorescein and carbocyanine peptide-based optical contrast agents” (J Med Chem, 2002).

In the test the target is Somatostatin receptor. In words: In vitro binding affinity of [111In]DTPA-[Y3]-octreotate to somatostatin receptor in the rat pancreatic tumor cell line, […]. In outline: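 Competition binding on CA20948 rat pancreatic cell membranes with the tracer [111In]-DTPA-[Y3]-octreotate and increasing concentrations of unlabeled competitor. Incubation 90 min at room temperature, then filtration and buffer washes. Filter-bound radioactivity was gamma-counted, and IC50 came from a four-parameter curve fit. Specific activity of the radiolabeled peptide was >1400 Ci/mmol.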
On to `C[C@@H](O)[C@H](NC(=O)[C@H]1CSSC[C@H](NC(=O)[C@@H](Cc2ccccc2)/N=C(/S)Nc2ccc3c(c2)C(=O)OC32c3ccc(O)cc3Oc3cc(O)ccc32)C(=O)N[C@@H](Cc2ccc(O)cc2)C(=O)N[C@H](Cc2c[nH]c3ccccc23)C(=O)N[C@@H](CCCCN)C(=O)N[C@H]([C@@H](C)O)C(=O)N1)C(=O)O`, for which the IC50 (in general, the concentration needed to halve the response being measured) is 0.0099 µM.
Molecule `C[C@@H](O)[C@@H](CO)NC(=O)[C@H]1CSSC[C@H](NC(=O)[C@H](N)Cc2ccccc2)C(=O)N[C@@H](Cc2ccc(O)cc2)C(=O)N[C@H](Cc2c[nH]c3ccccc23)C(=O)N[C@@H](CCCCN)C(=O)N[C@H]([C@@H](C)O)C(=O)N1` returned a 50% inhibitory concentration (IC50) of 0.0004 µM.
In the case of `C[C@@H](O)[C@H](NC(=O)[C@H]1CSSC[C@H](NC(=O)[C@@H](Cc2ccccc2)NC(=O)C(N)CCCC/N=C(\S)Nc2ccc3c(c2)C(=O)OC32c3ccc(O)cc3Oc3cc(O)ccc32)C(=O)N[C@@H](Cc2ccc(O)cc2)C(=O)N[C@H](Cc2c[nH]c3ccccc23)C(=O)N[C@@H](CCCCN)C(=O)N[C@H]([C@@H](C)O)C(=O)N1)C(=O)O` (stereo partly specified) it was 0.1878 µM.
In the case of `C[C@@H](O)[C@H](NC(=O)[C@H]1CSSC[C@H](NC(=O)[C@@H](Cc2ccccc2)NC(=O)C(CCCC/N=C(\S)Nc2ccc3c(c2)C(=O)OC32c3ccc(O)cc3Oc3cc(O)ccc32)NC(=O)CN(CCN(CCN(CC(=O)O)CC(=O)O)CC(=O)O)CC(=O)O)C(=O)N[C@@H](Cc2ccc(O)cc2)C(=O)N[C@H](Cc2c[nH]c3ccccc23)C(=O)N[C@@H](CCCCN)C(=O)N[C@H]([C@@H](C)O)C(=O)N1)C(=O)O` (stereo partly specified) it was 0.0103 µM.
Molecule `C[C@@H](O)[C@H](NC(=O)[C@H]1CSSC[C@H](NC(=O)[C@@H](Cc2ccccc2)NC(=O)C(CCCCN)/N=C(\S)Nc2ccc3c(c2)C(=O)OC32c3ccc(O)cc3Oc3cc(O)ccc32)C(=O)N[C@@H](Cc2ccc(O)cc2)C(=O)N[C@H](Cc2c[nH]c3ccccc23)C(=O)N[C@@H](CCCCN)C(=O)N[C@H]([C@@H](C)O)C(=O)N1)C(=O)O` (stereo partly specified) registered an IC50 of 0.0064 µM.
On to `C[C@@H](O)[C@H](NC(=O)[C@H]1CSSC[C@H](NC(=O)[C@@H](Cc2ccccc2)NC(=O)CNC(=O)[C@H](CO)NC(=O)CNC(=S)Nc2ccc3c(c2)C(=O)OC32c3ccc(O)cc3Oc3cc(O)ccc32)C(=O)N[C@@H](Cc2ccc(O)cc2)C(=O)N[C@H](Cc2c[nH]c3ccccc23)C(=O)N[C@@H](CCCCN)C(=O)N[C@H]([C@@H](C)O)C(=O)N1)C(=O)O`, for which the half-maximal inhibitory concentration (IC50) was 0.2852 µM.
